Source: ChEMBL document CHEMBL1122465, “Transport of antimicrobial agents using peptide carrier systems: anticandidal activity of m-fluorophenylalanine--peptide conjugates” (1983)
≈ marks a conversion by molar mass, not a printed value. Square brackets hold non-standard residues; d marks the D form. Peptide text beside a SMILES is read from it. Phe(3-F) = N[C@@H](Cc1cccc(F)c1)C(=O)O

What was measured:
Assay type in all cases: functional
Candida albicans [1] = experiment: Minimum inhibitory concentration was determined for Candida albicans strain 759, by a microtiter broth dilution assay
Outline: (§1)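 Twofold broth dilution in yeast carbon base medium with 200 μg/mL sodium glutamate, compounds 250 to 0.25 μg/mL. Inoculum grown in YCB-glutamate 15 h at 37 °C; final ~10⁴ cfu/mL. Incubated at 37 °C, read at 24 and 48 h for growth inhibition; MIC taken as lowest inhibiting concentration.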

Candida albicans [2] = experiment: Minimum inhibitory concentration was determined for Candida albicans strain B311, by a microtiter broth dilution assay; outline: as §1
Candida albicans [3] = experiment: Zone developed against Candida albicans, when a 12.5 ug/disc was added
Candida albicans [4] = experiment: Zone developed against Candida albicans, when a 25.0 ug/disc was added
Candida albicans [5] = experiment: Zone developed against Candida albicans, when a 6.0 ug/disc was added
Candida albicans [6] = experiment: Zone developed against Candida albicans, when a 3.0 ug/disc was added
Candida albicans [7] = experiment: Zone developed against Candida albicans B-311, when a 12.5 ug/disc was added
Candida albicans [8] = experiment: Zone developed against Candida albicans, when a 25.0 ug/disc was added; 25-31

| MIC (Candida albicans [1]) [µg/mL] | MIC (Candida albicans [2]) [µg/mL] | SMILES | Zone size (Candida albicans [3]) [mm] | Zone size (Candida albicans [4]) [mm] | Zone size (Candida albicans [5]) [mm] | Zone size (Candida albicans [6]) [mm] | Zone size (Candida albicans [7]) [mm] | other results |
| --- | --- | --- | --- | --- | --- | --- | --- | --- |
| > 250 | > 250 | N[C@@H](Cc1cccc(F)c1)C(=O)O | – | – | – | – | – | – |
| – | – | C[C@H](N)C(=O)N[C@@H](C)C(=O)N[C@@H](C)C(=O)O.C[C@H](NC(=O)[C@H](C)NC(=O)[C@@H](N)Cc1cccc(F)c1)C(=O)O | 0 | 0 | 0 | 0 | – | – |
| – | – | C[C@H](N)C(=O)N[C@@H](C)C(=O)N[C@@H](C)C(=O)O.C[C@H](NC(=O)[C@@H](N)Cc1cccc(F)c1)C(=O)O | 0 | 0 | 0 | 0 | – | – |
| – | – | C[C@H](NC(=O)[C@H](C)NC(=O)[C@@H](N)Cc1cccc(F)c1)C(=O)O.N[C@@H](Cc1c[nH]cn1)C(=O)O | – | – | – | – | 25 | – |
| – | – | C[C@H](N)C(=O)N[C@@H](C)C(=O)O.C[C@H](NC(=O)[C@H](C)NC(=O)[C@@H](N)Cc1cccc(F)c1)C(=O)O | 18 | 24 | 16 | 0 | – | – |
| – | – | C[C@H](NC(=O)[C@@H](N)Cc1cccc(F)c1)C(=O)O.NCC(=O)N[C@@H](Cc1ccccc1)C(=O)O | 0 | 0 | 0 | 0 | – | – |
| – | – | C[C@H](NC(=O)CN)C(=O)O.C[C@H](NC(=O)[C@@H](N)Cc1cccc(F)c1)C(=O)O | 0 | – | 0 | 0 | – | Zone size (Candida albicans [8]): 25 mm |
| – | – | CC[C@H](C)[C@H](N)C(=O)O.C[C@H](NC(=O)[C@H](C)NC(=O)[C@@H](N)Cc1cccc(F)c1)C(=O)O | – | – | – | – | 27 | – |
| – | – | C[C@H](NC(=O)[C@H](C)NC(=O)[C@@H](N)Cc1cccc(F)c1)C(=O)O.N[C@@H](CC(=O)O)C(=O)O | – | – | – | – | 26 | – |
| – | – | C[C@H](NC(=O)[C@H](C)NC(=O)[C@@H](N)Cc1cccc(F)c1)C(=O)O.NCC(=O)N[C@@H](Cc1ccccc1)C(=O)O | 0 | 0 | 0 | 0 | – | – |
| – | – | C[C@H](NC(=O)CN)C(=O)O.C[C@H](NC(=O)[C@H](C)NC(=O)[C@@H](N)Cc1cccc(F)c1)C(=O)O | 18 | 25 | 0 | 0 | – | – |
| – | – | C[C@H](N)C(=O)N[C@@H](C)C(=O)O.C[C@H](NC(=O)[C@@H](N)Cc1cccc(F)c1)C(=O)O | 0 | 0 | 0 | 0 | – | – |
| – | – | C[C@H](NC(=O)[C@H](C)NC(=O)[C@@H](N)Cc1cccc(F)c1)C(=O)O.N[C@@H](Cc1c[nH]c2ccccc12)C(=O)O | – | – | – | – | 24 | – |
| – | – | C[C@H](NC(=O)[C@H](C)NC(=O)[C@@H](N)Cc1cccc(F)c1)C(=O)O.N[C@@H](Cc1ccccc1)C(=O)O | – | – | – | – | 0 | – |
| > 200 | > 200 | C[C@H](NC(=O)[C@H](N)Cc1cccc(F)c1)C(=O)O | – | – | – | – | – | – |
| – | – | C[C@H](NC(=O)[C@H](C)NC(=O)[C@@H](N)Cc1cccc(F)c1)C(=O)O.O=C(O)[C@@H]1CCCN1 | – | – | – | – | 27 | – |
| > 250 | > 250 | CSCC[C@H](NC(=O)[C@H](CCSC)NC(=O)[C@H](N)Cc1cccc(F)c1)C(=O)O | – | – | – | – | – | – |
| 63 (≈ 141 µM) | 8 (≈ 18 µM) | CSCC[C@H](NC(=O)[C@H](CCSC)NC(=O)[C@@H](N)Cc1cccc(F)c1)C(=O)O | – | – | – | – | – | – |
| 4 (≈ 15.7 µM) | 2 (≈ 7.87 µM) | C[C@H](NC(=O)[C@@H](N)Cc1cccc(F)c1)C(=O)O | – | – | – | – | – | – |
| > 250 | > 250 | C[C@H](NC(=O)[C@H](C)NC(=O)[C@H](N)Cc1cccc(F)c1)C(=O)O | – | – | – | – | – | – |
| 2 (≈ 6.15 µM) | 0.5 (≈ 1.54 µM) | C[C@H](NC(=O)[C@H](C)NC(=O)[C@@H](N)Cc1cccc(F)c1)C(=O)O | – | – | – | – | 24 | – |
| 63 (≈ 194 µM) | 2 (≈ 6.15 µM) | C[C@H](N)C(=O)N[C@@H](C)C(=O)N[C@@H](Cc1cccc(F)c1)C(=O)O (H-Ala-Ala-[Phe(3-F)]-OH) | – | – | – | – | – | – |
